Results from ChEMBL document CHEMBL2062435, “Synthesis and in vitro antibacterial activity of gemifloxacin derivatives containing a substituted benzyloxime moiety” (2012).
In brackets after ≈: the same amount, converted by molar mass.

What was measured:
Format in all cases: functional
Staphylococcus aureus [1] = experiment: Antimicrobial activity against Staphylococcus aureus ATCC […] after 18-24 hrs by two-fold serial dilution method
In short: (§1)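 Agar-medium twofold serial dilution against Gram-positive and Gram-negative strains; MIC taken as the lowest compound concentration giving complete inhibition of bacterial growth after incubation at 35 °C for 18-24 h.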

Staphylococcus aureus [2] = experiment: Antimicrobial activity against extended spectrum beta-lactamases-producing methicillin-resistant Staphylococcus aureus 10-11 after 18-24 hrs by two-fold serial dilution method
In short: (§2)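 Agar twofold serial dilution MIC against clinical isolates. MIC was taken as the lowest concentration giving complete inhibition of bacterial growth after incubation at 35 °C for 18-24 h.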

Staphylococcus aureus [3] = experiment: Antimicrobial activity against extended spectrum beta-lactamases-producing methicillin-resistant Staphylococcus aureus 10-15 after 18-24 hrs by two-fold serial dilution method; in short: as §2
Staphylococcus aureus [4] = experiment: Antimicrobial activity against extended spectrum beta-lactamases-producing methicillin-sensitive Staphylococcus aureus 10-13 after 18-24 hrs by two-fold serial dilution method; in short: as §1
Staphylococcus aureus [5] = experiment: Antimicrobial activity against extended spectrum beta-lactamases-producing methicillin-sensitive Staphylococcus aureus 10-14 after 18-24 hrs by two-fold serial dilution method; in short: as §1
[6] = test system: Staphylococcus epidermidis; experiment: Antimicrobial activity against extended spectrum beta-lactamases-producing methicillin-resistant Staphylococcus epidermidis 10-10 after 18-24 hrs by two-fold serial dilution method; in short: as §2
[7] = test system: Staphylococcus epidermidis; experiment: Antimicrobial activity against extended spectrum beta-lactamases-producing methicillin-resistant Staphylococcus epidermidis 10-13 after 18-24 hrs by two-fold serial dilution method; in short: as §2
[8] = test system: Staphylococcus epidermidis; experiment: Antimicrobial activity against extended spectrum beta-lactamases-producing methicillin-sensitive Staphylococcus epidermidis 10-11 after 18-24 hrs by two-fold serial dilution method; in short: as §1
[9] = test system: Staphylococcus epidermidis; experiment: Antimicrobial activity against extended spectrum beta-lactamases-producing methicillin-sensitive Staphylococcus epidermidis 10-13 after 18-24 hrs by two-fold serial dilution method; in short: as §1
[10] = test system: Staphylococcus epidermidis; experiment: Antimicrobial activity against extended spectrum beta-lactamases-producing methicillin-sensitive Staphylococcus epidermidis 10-15 after 18-24 hrs by two-fold serial dilution method; in short: as §1
Enterococcus faecalis [11] = experiment: Antimicrobial activity against Enterococcus faecalis 10-5 after 18-24 hrs by two-fold serial dilution method; in short: as §1
Enterococcus faecalis [12] = experiment: Antimicrobial activity against Enterococcus faecalis 10-6 after 18-24 hrs by two-fold serial dilution method; in short: as §1
Enterococcus faecalis [13] = experiment: Antimicrobial activity against Enterococcus faecalis 10-7 after 18-24 hrs by two-fold serial dilution method; in short: as §1
Enterococcus faecium [14] = experiment: Antimicrobial activity against Enterococcus faecium 10-5 after 18-24 hrs by two-fold serial dilution method; in short: as §1
Enterococcus faecium [15] = experiment: Antimicrobial activity against Enterococcus faecium 10-9 after 18-24 hrs by two-fold serial dilution method; in short: as §1
Streptococcus pneumoniae [16] = experiment: Antimicrobial activity against extended spectrum beta-lactamases-producing Streptococcus pneumoniae 10-1 after 18-24 hrs by two-fold serial dilution method; in short: as §1
Streptococcus pneumoniae [17] = experiment: Antimicrobial activity against extended spectrum beta-lactamases-producing Streptococcus pneumoniae 10-4 after 18-24 hrs by two-fold serial dilution method; in short: as §1
Escherichia coli [18] = experiment: Antimicrobial activity against Escherichia coli ATCC 25922 after 18-24 hrs by two-fold serial dilution method; in short: as §1
Escherichia coli [19] = experiment: Antimicrobial activity against Escherichia coli 10-1 after 18-24 hrs by two-fold serial dilution method; in short: as §1
Escherichia coli [20] = experiment: Antimicrobial activity against Escherichia coli 10-2 after 18-24 hrs by two-fold serial dilution method; in short: as §1
Escherichia coli [21] = experiment: Antimicrobial activity against extended spectrum beta-lactamases-producing Escherichia coli 10-2 after 18-24 hrs by two-fold serial dilution method; in short: as §1
Escherichia coli [22] = experiment: Antimicrobial activity against Escherichia coli 10-3 after 18-24 hrs by two-fold serial dilution method; in short: as §1
Escherichia coli [23] = experiment: Antimicrobial activity against extended spectrum beta-lactamases-producing Escherichia coli 10-3 after 18-24 hrs by two-fold serial dilution method; in short: as §1
Escherichia coli [24] = experiment: Antimicrobial activity against extended spectrum beta-lactamases-producing Escherichia coli 10-4 after 18-24 hrs by two-fold serial dilution method; in short: as §1
Klebsiella pneumoniae [25] = experiment: Antimicrobial activity against extended spectrum beta-lactamases-producing Klebsiella pneumoniae 10-1 after 18-24 hrs by two-fold serial dilution method; in short: as §1
Klebsiella pneumoniae [26] = experiment: Antimicrobial activity against Klebsiella pneumoniae 10-2 after 18-24 hrs by two-fold serial dilution method; in short: as §1
Klebsiella pneumoniae [27] = experiment: Antimicrobial activity against extended spectrum beta-lactamases-producing Klebsiella pneumoniae 10-2 after 18-24 hrs by two-fold serial dilution method; in short: as §1
Klebsiella pneumoniae [28] = experiment: Antimicrobial activity against Klebsiella pneumoniae 10-3 after 18-24 hrs by two-fold serial dilution method; in short: as §1
Klebsiella pneumoniae [29] = experiment: Antimicrobial activity against extended spectrum beta-lactamases-producing Klebsiella pneumoniae 10-3 after 18-24 hrs by two-fold serial dilution method; in short: as §1
Klebsiella pneumoniae [30] = experiment: Antimicrobial activity against Klebsiella pneumoniae 10-4 after 18-24 hrs by two-fold serial dilution method; in short: as §1
Pseudomonas aeruginosa [31] = experiment: Antimicrobial activity against Pseudomonas aeruginosa 10-12 after 18-24 hrs by two-fold serial dilution method; in short: as §1
Pseudomonas aeruginosa [32] = experiment: Antimicrobial activity against extended spectrum beta-lactamases-producing Pseudomonas aeruginosa 10-5 after 18-24 hrs by two-fold serial dilution method; in short: as §1
Pseudomonas aeruginosa [33] = experiment: Antimicrobial activity against extended spectrum beta-lactamases-producing Pseudomonas aeruginosa 10-9 after 18-24 hrs by two-fold serial dilution method; in short: as §1
Pseudomonas aeruginosa [34] = experiment: Antimicrobial activity against extended spectrum beta-lactamases-producing Pseudomonas aeruginosa 10-15 after 18-24 hrs by two-fold serial dilution method; in short: as §1
Pseudomonas aeruginosa [35] = experiment: Antimicrobial activity against extended spectrum beta-lactamases-producing Pseudomonas aeruginosa 10-18 after 18-24 hrs by two-fold serial dilution method; in short: as §1
Pseudomonas aeruginosa [36] = experiment: Antimicrobial activity against extended spectrum beta-lactamases-producing Pseudomonas aeruginosa 10-20 after 18-24 hrs by two-fold serial dilution method; in short: as §1
Staphylococcus aureus [37] = experiment: Antimicrobial activity against methicillin-resistant Staphylococcus aureus clinical isolate after 18-24 hrs by two-fold serial dilution method; in short: as §2
[38] = test system: Staphylococcus epidermidis; experiment: Antimicrobial activity against methicillin-resistant Staphylococcus epidermidis clinical isolate after 18-24 hrs by two-fold serial dilution method

SMILES | MIC (Staphylococcus aureus [1]) | MIC (Staphylococcus aureus [2]) | MIC (Staphylococcus aureus [3]) | MIC (Staphylococcus aureus [4]) | MIC (Staphylococcus aureus [5]) | MIC [6] | MIC [7] | MIC [8] | MIC [9] | MIC [10] | MIC (Enterococcus faecalis [11]) | MIC (Enterococcus faecalis [12]) | MIC (Enterococcus faecalis [13]) | MIC (Enterococcus faecium [14]) | MIC (Enterococcus faecium [15]) | MIC (Streptococcus pneumoniae [16]) | MIC (Streptococcus pneumoniae [17]) | MIC (Escherichia coli [18]) | MIC (Escherichia coli [19]) | MIC (Escherichia coli [20]) | further results
COc1cccc(CO/N=C2\CN(c3nc4c(cc3F)c(=O)c(C(=O)O)cn4C3CC3)CC2CN)c1OC.CS(=O)(=O)O (racemic) | 0.015 µg/mL | 1 µg/mL | 4 µg/mL | 0.03 µg/mL | 0.06 µg/mL | 0.5 µg/mL | 0.25 µg/mL | 0.25 µg/mL | 0.06 µg/mL | 4 µg/mL | 0.25 µg/mL | 4 µg/mL | 1 µg/mL | 4 µg/mL | 4 µg/mL | 0.125 µg/mL | 0.06 µg/mL | 0.125 µg/mL | > 128 µg/mL | 16 µg/mL | MIC (Escherichia coli [21]): > 128 µg/mL; MIC (Escherichia coli [22]): 16 µg/mL; MIC (Escherichia coli [23]): 32 µg/mL; MIC (Escherichia coli [24]): 2 µg/mL; MIC (Klebsiella pneumoniae [25]): > 128 µg/mL; MIC (Klebsiella pneumoniae [26]): 128 µg/mL; MIC (Klebsiella pneumoniae [27]): > 128 µg/mL; MIC (Klebsiella pneumoniae [28]): 2 µg/mL; MIC (Klebsiella pneumoniae [29]): > 128 µg/mL; MIC (Klebsiella pneumoniae [30]): > 128 µg/mL; MIC (Pseudomonas aeruginosa [31]): 8 µg/mL; MIC (Pseudomonas aeruginosa [32]): 4 µg/mL; MIC (Pseudomonas aeruginosa [33]): 4 µg/mL; MIC (Pseudomonas aeruginosa [34]): 8 µg/mL; MIC (Pseudomonas aeruginosa [35]): 4 µg/mL; MIC (Pseudomonas aeruginosa [36]): 8 µg/mL; MIC50 (Staphylococcus aureus [37]): 1 µg/mL; MIC90 (Staphylococcus aureus [37]): 4 µg/mL
CO/N=C1\CN(c2nc3c(cc2F)c(=O)c(C(=O)O)cn3C2CC2)CC1CN (centres undefined) [GEMIFLOXACIN] | 0.06 µg/mL (≈ 0.154 µM) | 4 µg/mL (≈ 10.3 µM) | 1 µg/mL (≈ 2.57 µM) | 0.25 µg/mL (≈ 0.642 µM) | 0.06 µg/mL (≈ 0.154 µM) | 2 µg/mL (≈ 5.14 µM) | 0.5 µg/mL (≈ 1.28 µM) | 16 µg/mL (≈ 41.1 µM) | 1 µg/mL (≈ 2.57 µM) | 16 µg/mL (≈ 41.1 µM) | 1 µg/mL (≈ 2.57 µM) | 8 µg/mL (≈ 20.5 µM) | 2 µg/mL (≈ 5.14 µM) | 8 µg/mL (≈ 20.5 µM) | 8 µg/mL (≈ 20.5 µM) | 2 µg/mL (≈ 5.14 µM) | 2 µg/mL (≈ 5.14 µM) | 0.03 µg/mL (≈ 0.077 µM) | 8 µg/mL (≈ 20.5 µM) | 0.5 µg/mL (≈ 1.28 µM) | MIC (Escherichia coli [21]): 16 µg/mL (≈ 41.1 µM); MIC (Escherichia coli [22]): 0.5 µg/mL (≈ 1.28 µM); MIC (Escherichia coli [23]): 2 µg/mL (≈ 5.14 µM); MIC (Escherichia coli [24]): 8 µg/mL (≈ 20.5 µM); MIC (Klebsiella pneumoniae [25]): 16 µg/mL (≈ 41.1 µM); MIC (Klebsiella pneumoniae [26]): 0.5 µg/mL (≈ 1.28 µM); MIC (Klebsiella pneumoniae [27]): 16 µg/mL (≈ 41.1 µM); MIC (Klebsiella pneumoniae [28]): 8 µg/mL (≈ 20.5 µM); MIC (Klebsiella pneumoniae [29]): 16 µg/mL (≈ 41.1 µM); MIC (Klebsiella pneumoniae [30]): 32 µg/mL (≈ 82.2 µM); MIC (Pseudomonas aeruginosa [31]): 0.03 µg/mL (≈ 0.077 µM); MIC (Pseudomonas aeruginosa [32]): 0.5 µg/mL (≈ 1.28 µM); MIC (Pseudomonas aeruginosa [33]): 0.5 µg/mL (≈ 1.28 µM); MIC (Pseudomonas aeruginosa [34]): 1 µg/mL (≈ 2.57 µM); MIC (Pseudomonas aeruginosa [35]): 2 µg/mL (≈ 5.14 µM); MIC (Pseudomonas aeruginosa [36]): 0.5 µg/mL (≈ 1.28 µM); MIC50 (Staphylococcus aureus [37]): 2 µg/mL (≈ 5.14 µM); MIC90 (Staphylococcus aureus [37]): 8 µg/mL (≈ 20.5 µM); MIC50 [38]: 0.25 µg/mL (≈ 0.642 µM); MIC90 [38]: 8 µg/mL (≈ 20.5 µM)
CS(=O)(=O)O.NCC1CN(c2nc3c(cc2F)c(=O)c(C(=O)O)cn3C2CC2)C/C1=N\OCc1ccc2c(c1)OCCO2 (racemic) | 0.06 µg/mL | 1 µg/mL | 0.5 µg/mL | 0.06 µg/mL | 0.06 µg/mL | 0.5 µg/mL | 0.5 µg/mL | 0.5 µg/mL | 2 µg/mL | 0.5 µg/mL | 0.5 µg/mL | 4 µg/mL | 1 µg/mL | 8 µg/mL | 8 µg/mL | 0.5 µg/mL | 2 µg/mL | 0.25 µg/mL | 16 µg/mL | 4 µg/mL | MIC (Escherichia coli [21]): > 128 µg/mL; MIC (Escherichia coli [22]): 4 µg/mL; MIC (Escherichia coli [23]): > 128 µg/mL; MIC (Escherichia coli [24]): 2 µg/mL; MIC (Klebsiella pneumoniae [25]): > 128 µg/mL; MIC (Klebsiella pneumoniae [26]): 16 µg/mL; MIC (Klebsiella pneumoniae [27]): > 128 µg/mL; MIC (Klebsiella pneumoniae [28]): 32 µg/mL; MIC (Klebsiella pneumoniae [29]): 4 µg/mL; MIC (Klebsiella pneumoniae [30]): 128 µg/mL; MIC (Pseudomonas aeruginosa [31]): 2 µg/mL; MIC (Pseudomonas aeruginosa [32]): 2 µg/mL; MIC (Pseudomonas aeruginosa [33]): 2 µg/mL; MIC (Pseudomonas aeruginosa [34]): 2 µg/mL; MIC (Pseudomonas aeruginosa [35]): 4 µg/mL; MIC (Pseudomonas aeruginosa [36]): 2 µg/mL
